Data as given in ChEMBL document CHEMBL1817571, “Design and synthesis of new prostaglandin D₂ receptor antagonists” (Bioorg Med Chem, 2011).

Tests used:
[1] = target: Prostaglandin E2 receptor EP2 subtype (Mus musculus, UniProt Q62053); assay: Displacement of [3H]PGE2 from mouse prostaglandin EP2 receptor expressed in CHO cells after 60 mins by liquid scintillation counting; assay type: cell-based
How it was run: (§1)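 Membranes came from CHO cells stably expressing mEP1, EP2, EP3 or EP4. They were incubated with 2.5 nM [3H]PGE2 and graded test concentrations in 10 mM KH2PO4–KOH (1 mM EDTA, 10 mM MgCl2, 100 mM NaCl, pH 6.0) at room temperature, 20 min for EP1 and 60 min for EP2–4. Reactions were filtered on GF/B, washed with ice-cold buffer, and counted by scintillation. IC50 came by regression, with Ki via Cheng–Prusoff.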

[2] = target: T1, Prostaglandin E2 receptor EP3 subtype (Mus musculus, UniProt P30557); assay: Displacement of [3H]PGE2 from mouse prostaglandin EP3alpha receptor expressed in CHO cells after 60 mins by liquid scintillation counting; assay type: cell-based; how it was run: as §1
T1 sequence (P30557 whole entry): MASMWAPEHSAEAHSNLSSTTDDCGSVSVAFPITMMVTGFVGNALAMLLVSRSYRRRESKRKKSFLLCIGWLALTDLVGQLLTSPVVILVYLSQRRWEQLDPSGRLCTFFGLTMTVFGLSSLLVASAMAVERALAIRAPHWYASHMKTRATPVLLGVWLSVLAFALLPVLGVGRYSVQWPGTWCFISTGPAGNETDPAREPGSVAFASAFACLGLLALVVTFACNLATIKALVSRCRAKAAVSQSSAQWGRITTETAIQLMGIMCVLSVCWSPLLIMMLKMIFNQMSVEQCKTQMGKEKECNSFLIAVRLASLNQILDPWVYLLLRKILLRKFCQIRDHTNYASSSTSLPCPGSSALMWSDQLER

[3] = target: Prostaglandin E2 receptor EP4 subtype (Mus musculus, UniProt P32240); assay: Displacement of [3H]PGE2 from mouse prostaglandin EP4 receptor expressed in CHO cells after 60 mins by liquid scintillation counting; assay type: cell-based; how it was run: as §1
Prostaglandin E2 receptor EP4 subtype, sequence (P32240 whole entry): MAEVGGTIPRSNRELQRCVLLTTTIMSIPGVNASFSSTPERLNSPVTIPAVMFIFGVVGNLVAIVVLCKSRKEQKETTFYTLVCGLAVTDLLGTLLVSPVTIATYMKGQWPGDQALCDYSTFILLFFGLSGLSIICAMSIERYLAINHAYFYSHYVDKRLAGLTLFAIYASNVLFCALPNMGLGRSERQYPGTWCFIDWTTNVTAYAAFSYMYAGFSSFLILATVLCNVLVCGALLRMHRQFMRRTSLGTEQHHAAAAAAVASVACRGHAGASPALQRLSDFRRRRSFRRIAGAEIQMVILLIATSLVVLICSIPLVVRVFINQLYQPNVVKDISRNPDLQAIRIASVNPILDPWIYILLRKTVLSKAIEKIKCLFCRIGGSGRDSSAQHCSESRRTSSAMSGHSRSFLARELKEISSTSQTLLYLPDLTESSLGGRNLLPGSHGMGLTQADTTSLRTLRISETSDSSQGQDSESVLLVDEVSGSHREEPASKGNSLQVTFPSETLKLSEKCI

[4] = target: T2, Prostaglandin D2 receptor (Mus musculus, UniProt P70263); assay: Antagonist activity at mouse prostanoid DP receptor expressed in CHO cells assessed as inhibition of PGD2-induced intracellular cAMP production; assay type: functional, cell-based
T2 sequence (P70263 whole entry): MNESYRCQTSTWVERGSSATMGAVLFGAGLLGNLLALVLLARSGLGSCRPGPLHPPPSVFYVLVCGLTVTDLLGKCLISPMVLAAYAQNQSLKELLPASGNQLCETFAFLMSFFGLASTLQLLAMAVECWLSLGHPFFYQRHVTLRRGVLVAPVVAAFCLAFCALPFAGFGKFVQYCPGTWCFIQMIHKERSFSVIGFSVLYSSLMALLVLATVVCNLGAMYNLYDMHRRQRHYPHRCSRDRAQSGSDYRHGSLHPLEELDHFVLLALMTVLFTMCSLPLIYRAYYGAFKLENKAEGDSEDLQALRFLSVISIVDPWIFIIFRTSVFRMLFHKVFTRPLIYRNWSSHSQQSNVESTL
How it was run: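 CHO-mDP cells were seeded at 1×10^5 cells/well and grown 2 days. They were preincubated about 10 min at 37 °C in MEM with 2 µM diclofenac, then about 10 min in MEM with 0.1% BSA, 1 mM IBMX and 2 µM diclofenac. Test compounds at various concentrations plus 10 nM PGD2 were then added for 10 min at 37 °C. Reactions were stopped with 10% TCA, extracted with tri-n-octylamine/chloroform, and cAMP was measured by EIA.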

[5] = AUC (infinity) in rat at 1 mg/kg, iv; assay type: ADME, organism-based; parameters: time infinity, dose 1 mg/kg, route intravenous; conditions: plasma
How it was run: (§2)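 Fasted male rats (n = 3) received 1 mg/kg iv or 10 mg/kg po. Jugular vein blood was drawn with a heparinized syringe at pre-dose and 2 (iv only), 5, 15 and 30 min, and 1, 2, 4, 6 and 8 h. Plasma was obtained by centrifugation at 4 °C and stored at −80 °C. AUC, Cmax, T1/2, Vss and CL came from the plasma concentration–time course. BA was derived from dose-normalized AUCpo/AUCiv.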

[6] = AUC (infinity) in rat at 10 mg/kg, po; assay type: ADME, organism-based; parameters: time infinity, dose 10 mg/kg, route oral; conditions: plasma; how it was run: as §2
[7] = Total clearance in rat at 1 mg/kg, iv; assay type: ADME, organism-based; parameters: dose 1 mg/kg, route intravenous; conditions: in vivo; how it was run: as §2
[8] = Cmax in rat at 10 mg/kg, po; assay type: ADME, organism-based; parameters: dose 10 mg/kg, route oral; conditions: in vivo; how it was run: as §2
[9] = Half life in rat at 1 mg/kg, iv; assay type: ADME, organism-based; parameters: dose 1 mg/kg, route intravenous; conditions: in vivo; how it was run: as §2
[10] = Half life in rat at 10 mg/kg, po; assay type: ADME, organism-based; parameters: dose 10 mg/kg, route oral; conditions: in vivo; how it was run: as §2
[11] = Volume of distribution at steady state in rat at 1 mg/kg, iv; assay type: ADME, organism-based; parameters: dose 1 mg/kg, route intravenous; conditions: in vivo, read-out: Vdss; how it was run: as §2
[12] = Oral bioavailability in rat at 10 mg/kg; assay type: ADME, organism-based; conditions: in vivo; how it was run: as §2
[13] = target: T2, Prostaglandin D2 receptor; assay: Displacement of [3H]PGD2 from mouse prostanoid DP receptor expressed in CHO cells after 20 mins by liquid scintillation counting
[14] = target: T3, Prostaglandin E2 receptor EP1 subtype (Mus musculus, UniProt P35375); assay: Displacement of [3H]PGE2 from mouse prostaglandin EP1 receptor expressed in CHO cells after 20 mins by liquid scintillation counting
T3 sequence (P35375 whole entry): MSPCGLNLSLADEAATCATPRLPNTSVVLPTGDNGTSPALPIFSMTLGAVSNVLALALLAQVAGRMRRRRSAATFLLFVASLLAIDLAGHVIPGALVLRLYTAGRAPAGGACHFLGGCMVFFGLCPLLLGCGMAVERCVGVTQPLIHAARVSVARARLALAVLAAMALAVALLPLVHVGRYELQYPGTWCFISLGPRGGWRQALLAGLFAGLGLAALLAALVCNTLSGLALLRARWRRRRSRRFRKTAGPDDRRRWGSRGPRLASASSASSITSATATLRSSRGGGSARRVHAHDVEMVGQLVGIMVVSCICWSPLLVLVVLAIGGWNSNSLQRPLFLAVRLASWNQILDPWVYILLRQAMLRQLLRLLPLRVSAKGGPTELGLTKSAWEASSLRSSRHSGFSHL

[15] = target: Prostacyclin receptor (Homo sapiens, UniProt P43119); assay: Displacement of [3H]Iloprost from human prostanoid IP receptor expressed in CHO cells after 30 mins by liquid scintillation counting
Prostacyclin receptor, sequence (P43119 whole entry): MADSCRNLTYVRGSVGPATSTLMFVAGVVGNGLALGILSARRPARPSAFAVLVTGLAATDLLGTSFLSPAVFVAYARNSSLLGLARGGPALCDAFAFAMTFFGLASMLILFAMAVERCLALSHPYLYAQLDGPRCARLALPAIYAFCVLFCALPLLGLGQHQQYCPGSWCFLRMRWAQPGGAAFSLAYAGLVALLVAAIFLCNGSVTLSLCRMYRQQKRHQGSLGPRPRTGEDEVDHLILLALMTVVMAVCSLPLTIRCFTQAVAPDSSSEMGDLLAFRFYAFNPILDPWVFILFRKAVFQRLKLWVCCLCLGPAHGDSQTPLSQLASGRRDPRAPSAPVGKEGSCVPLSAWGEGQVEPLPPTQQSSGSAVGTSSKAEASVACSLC

[16] = target: Prostaglandin F2-alpha receptor (Mus musculus, UniProt P43117); assay: Displacement of [3H]PGF2alpha from mouse prostanoid FP receptor expressed in CHO cells after 60 mins by liquid scintillation counting; assay type: cell-based
Prostaglandin F2-alpha receptor, sequence (P43117 whole entry): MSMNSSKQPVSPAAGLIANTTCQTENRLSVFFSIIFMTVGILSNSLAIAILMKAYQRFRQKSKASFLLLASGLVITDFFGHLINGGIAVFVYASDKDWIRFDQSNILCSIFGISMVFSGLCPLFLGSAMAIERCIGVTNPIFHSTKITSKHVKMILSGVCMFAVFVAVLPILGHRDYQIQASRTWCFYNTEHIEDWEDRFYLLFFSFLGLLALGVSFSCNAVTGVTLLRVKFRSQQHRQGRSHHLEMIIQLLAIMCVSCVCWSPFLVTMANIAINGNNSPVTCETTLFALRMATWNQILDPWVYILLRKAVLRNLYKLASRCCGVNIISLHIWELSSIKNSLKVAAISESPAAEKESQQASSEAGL
How it was run: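 CHO-mFP membranes were incubated with 2.5 nM [3H]PGF2α and varied test concentrations in 10 mM KH2PO4–KOH, 1 mM EDTA, 10 mM MgCl2, 100 mM NaCl, pH 6.0, for 60 min at room temperature. Samples were then filtered on GF/B, washed with ice-cold phosphate/NaCl buffer, and counted by scintillation. IC50 came from the regression curve, and Ki = IC50/(1+[L]/Kd).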

[17] = target: T4, Thromboxane A2 receptor (Homo sapiens, UniProt P21731); assay: Displacement of [3H]-SQ29548 from human prostanoid TP receptor expressed in CHO cells after 30 mins by liquid scintillation counting
T4 sequence (P21731 whole entry): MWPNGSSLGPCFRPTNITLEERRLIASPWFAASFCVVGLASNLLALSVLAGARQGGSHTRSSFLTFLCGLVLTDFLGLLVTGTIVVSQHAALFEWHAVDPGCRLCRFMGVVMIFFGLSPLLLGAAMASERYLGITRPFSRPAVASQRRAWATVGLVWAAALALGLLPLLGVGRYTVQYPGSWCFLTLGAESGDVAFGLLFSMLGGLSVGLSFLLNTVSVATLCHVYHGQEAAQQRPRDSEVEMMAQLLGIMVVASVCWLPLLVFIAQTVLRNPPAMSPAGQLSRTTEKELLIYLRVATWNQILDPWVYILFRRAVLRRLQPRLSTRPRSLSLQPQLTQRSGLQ

Prostaglandin E2 receptor EP2 subtype, sequence (Q62053 whole entry): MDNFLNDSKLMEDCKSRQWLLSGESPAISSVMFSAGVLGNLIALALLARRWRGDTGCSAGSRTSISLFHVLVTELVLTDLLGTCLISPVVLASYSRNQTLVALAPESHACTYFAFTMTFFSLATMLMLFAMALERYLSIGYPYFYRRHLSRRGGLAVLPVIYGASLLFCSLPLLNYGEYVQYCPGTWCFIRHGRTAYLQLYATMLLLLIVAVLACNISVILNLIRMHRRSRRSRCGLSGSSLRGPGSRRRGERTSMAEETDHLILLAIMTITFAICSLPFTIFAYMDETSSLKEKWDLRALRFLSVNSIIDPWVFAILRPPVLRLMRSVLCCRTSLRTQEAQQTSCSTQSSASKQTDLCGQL

Row | SMILES | Ki [1] [nM] | Ki [2] [nM] | Ki [3] [nM] | IC50 [4] [nM] | Ki [13] [nM] | Ki [14] [nM] | Ki [15] [nM] | further results
1 | CN1C[C@@H](COc2ccc(C(=O)Nc3cccc(CC(=O)O)c3)cc2)Oc2ccccc21 | 520 | > 10000 | > 10000 | 220 | 310 | 2100 | 6400 | AUC(0-inf) [5]: 670 ng·h/mL; AUC(0-inf) [6]: 8000 ng·h/mL; clearance [7]: 25 mL/min/kg; Cmax [8]: 4900 ng/mL; half-life [9]: 0.27 h; half-life [10]: 1.8 h; Vd [11]: 0.22 L/kg; bioavailability [12]: 119%
2 | CN1C[C@@H](COc2ccc(S(=O)(=O)Nc3cccc(CC(=O)O)c3)cc2)Oc2ccccc21 | 2300 | 210 | 140 |  | 430 | 2700 | 4600 | 
3 | CN1C[C@@H](COc2ccc(NC(=O)c3cccc(CC(=O)O)c3)cc2)Oc2ccccc21 | 3500 | > 10000 | > 10000 |  | 5300 | > 10000 | > 10000 | 
4 | CN1C[C@@H](COc2ccc(C(=O)N(C)c3cccc(CC(=O)O)c3)cc2)Oc2ccccc21 | 5300 | 1700 | > 10000 |  | 760 | > 10000 | > 10000 | 
5 | CCN(C(=O)c1ccc(OC[C@@H]2CN(C)c3ccccc3O2)cc1)c1cccc(CC(=O)O)c1 | > 10000 | 700 | > 10000 |  | 770 | 1300 | 2900 | 
6 | Cc1cc(OC[C@@H]2CN(C)c3ccccc3O2)ccc1C(=O)Nc1cccc(CC(=O)O)c1 |  | > 10000 | > 10000 | 3.3 | 18 | > 10000 | 3600 | Ki [16]: > 10000 nM; Ki [17]: > 10000 nM
7 | CN1C[C@@H](COc2ccc(C(=O)Nc3cccc(CC(=O)O)c3)c(Cl)c2)Oc2ccccc21 |  |  |  | 20 | 16 |  |  | 
8 | Cc1cc(OC[C@@H]2CN(C)c3ccccc3O2)ccc1C(=O)Nc1cccc(CC(=O)O)c1C |  |  |  | 28 | 59 |  |  | 

Stronger by Ki [13], values ahead:

Row | Ki [1] [nM] | Ki [2] [nM] | Ki [3] [nM] | IC50 [4] [nM] | Ki [13] [nM] | Ki [14] [nM] | Ki [15] [nM] | SMILES | further results
9 |  |  |  | 6.1 | 11 |  |  | Cc1ccc(NC(=O)c2ccc(OC[C@@H]3CN(C)c4ccccc4O3)cc2C)cc1CC(=O)O | 
10 | 62 | > 10000 | 670 | 3.4 | 8.4 | > 10000 | 3500 | Cc1cc(CC(=O)O)cc(NC(=O)c2ccc(OC[C@@H]3CN(C)c4ccccc4O3)cc2C)c1 | Ki [16]: > 10000 nM; Ki [17]: > 10000 nM
11 |  |  |  |  | 7.7 |  |  | Cc1cc(OC[C@@H]2CN(C)c3ccccc3O2)ccc1C(=O)Nc1cc(CC(=O)O)ccc1Cl | 
